Sampled rows, rich in hits. Any-hit rate of the full collection: about 4.8%.
Beta cell apopt = beta cell apoptosis inhibition | actives 0.8% (n = 300,000) | protection from apoptosis, % (no concentration beside the values) | INS-1E cytokine-induced death, ATP luminescence, 48 h; percent of positive-control rescue, neutral wells zero;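 active = Every replicate reaches about 75%, or at least half do and their mean reaches it too, limit read from the data; inconclusive = At least half of replicates reach the limit but their mean does not; inactive = Under half of replicates reach the limit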;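 note: higher means more ATP so stronger rescue from cytokine killing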
SKKanGAS inh = SKKanGAS growth inhibition; S. pyogenes SKKanGAS, kanamycin growth, BacTiter-Glo, 6 h; inhibition, % at 7.5 µM; actives 1.3% (n = 300,000); AID 1662;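 active = mean replicate score, as percent of positive control median, at least 50; inconclusive = mean below 50 but one replicate at or above 50; inactive = mean and every replicate below 50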;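 note: strain carries kanamycin resistance gene driven by streptokinase promoter and grows in 40 µg/ml kanamycin; loss of luminescence reflects streptokinase promoter inhibition or plain growth inhibition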
CSC inhib = cancer stem cell inhibition. cancer stem cell-like cells viability, luminescence. actives 1.1% (n = 300,000). inhibition, % at 7.5 µM. AID 2717; in the data active = inhibition above about 75%; inconclusive = no clear call, values can overlap the other calls; tested in HMLE shEcad cells
XBP1 UPR activ = adaptive UPR (XBP1) activation; CHO-XBP1 luciferase reporter, IRE1-XBP1 UPR activation, luminescence; percent of tunicamycin response, DMSO as zero; activation, % at 20 µM; actives 0.33% (n = 330,000); AID 463104;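 active = versus positive control, 20 µM dose yields 30% or more activation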
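Signal: luciferase luminescence; Assay system: CHO-XBP1 luciferase reporter cells; Amount: one thousand reporter cells per well; Dosing: 20 µM single concentration, DMSO 1%; Benchmarks: high control tunicamycin 10 µg/mL final, low control DMSO vehicle only; Schedule: 6 h compound exposure at 37 °C, 5% CO2; Evaluation: percent activation relative to tunicamycin reference.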
Mdm2 MdmX PPI = human Mdm2/MdmX binding inhibition; O15151+Q00987; SaOS-2 split-luciferase Mdm2/MdmX complementation, luminescence; inhibition, % at 8 µM; actives 3% (n = 330,000);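 active = inhibition of at least 50% at 8 µM in the primary screen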
CHOP UPR activ = activators of apoptotic arm of unfolded protein response (CHOP); CHO-CHOP luciferase reporter, UPR activation, luminescence; percent of tunicamycin response over DMSO baseline; activation, % at 10 µM; actives 0.34% (n = 330,000);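 active = at 10 µM dose, activation of 40% or more, normalized to positive control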
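Evaluation: % reporter activation, DMSO baseline versus tunicamycin full activation; System: CHO-CHOP luciferase reporter cell line; Input: 500 cells/well; Incubation: 6 h compound treatment, 37 °C; Measured by: Steady-Glo luciferase luminescence; Dosing: one dose, 10 µM in 0.5% DMSO; Buffer or medium: F12 medium, 10% FBS; Benchmarks: positive tunicamycin 10 µg/mL, negative DMSO alone.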
Mdm2 MdmX conf = confirmation of human Mdm2/MdmX interaction inhibitors. shares compounds with Mdm2 MdmX PPI. Mdm2-MdmX binding, luminescent assay. inhibition, % at 8 µM. actives 55% (n = 10,000); in the data active = inhibition above about 40%
FLuc counter = inhibits full-length luciferase, flagging false Mdm2/MdmX hits; SaOS-2 full-length luciferase counterscreen, luminescence; inhibition, % at 8 µM; actives 77% (n = 6,200); shares compounds with Mdm2 MdmX PPI; AID 504607;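 active = mean inhibition at 8 µM reaching about 37%, which flags the compound as non-specific, limit read from the data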;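 note: p53-null SaOS-2 cells with luciferase driven by a doxycycline-inducible promoter; compound on cells about two nights before reading with doxycycline added after day one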
Of the large screens only hits and unclear results are named; the others gave an inactive call (follow-up assays come after a bar, where shown).

Cc1nn(-c2nc3ccccc3s2)c(C)c1Oc1ccccc1O	CSC inhib inconclusive, Mdm2 MdmX PPI 77 | Mdm2 MdmX conf 66 | FLuc counter 87
C=CCOc1c(Cl)cc(C(=S)N2CCCC2)cc1OCC	Mdm2 MdmX PPI 57.9 (no result: Beta cell apopt) | Mdm2 MdmX conf inactive
O=C(Nc1cccc([N+](=O)[O-])c1)c1cccc(C(=O)Nc2cccc([N+](=O)[O-])c2)c1	Mdm2 MdmX PPI 76.1 | Mdm2 MdmX conf 44.6 | FLuc counter 71.4
O=C1c2ccccc2C(=O)c2c1ccc1c(=O)n(-c3ccccc3)[nH]c21	none
O=c1c2c3c(sc2nc(N2CCNCC2)n1-c1cccc(Cl)c1)CCCCC3	Mdm2 MdmX PPI 67 | Mdm2 MdmX conf inactive
C[C@@H]1C=CC(=O)O[C@@H]1c1ccc(C(F)(F)F)cc1	CSC inhib 92, Mdm2 MdmX PPI 76 | Mdm2 MdmX conf 69 | FLuc counter inactive
COc1cc2c(cc1OC)CN(C(=O)c1ccc(Cl)c(S(=O)(=O)N3CCCC3)c1)CC2	none (no result: SKKanGAS inh)
O=C(NCc1cccc2[nH]ccc12)C1CCC(=O)N(CCc2ccc(Cl)cc2)C1 (stereo not drawn)	none
CCc1ccc2[nH]c3nc(SCCN4CCOCC4)nnc3c2c1	none
CCc1nn(CC(=O)NC(C)CCc2ccccc2)c(=O)c2cc3cc(F)ccc3n12 (stereo not drawn)	Mdm2 MdmX PPI 55 | Mdm2 MdmX conf inactive
COc1ccc(CCNC(=O)C2CCCN(S(=O)(=O)c3ccccc3)C2)cc1 (stereo not drawn)	none
c1ccc2c(c1)OCC(c1csc3ncnc(N4CCCCC4)c13)O2 (stereo not drawn)	Mdm2 MdmX PPI 64.5 | Mdm2 MdmX conf inactive
CCNc1ccc(C(=O)OCC)cc1NC(=O)c1cccc(N(C)C)c1	Mdm2 MdmX PPI 58 (no result: Beta cell apopt, CSC inhib) | Mdm2 MdmX conf 54 | FLuc counter 65
COC(=O)c1cn[nH]c1NC(=S)Nc1ccc(Cl)c(Cl)c1	Mdm2 MdmX PPI 56 | Mdm2 MdmX conf inactive
COc1ccc(/C=N/NC(=O)c2c(C)nc3ccc(Br)cn23)cc1OC	none
COc1ccc(CC(=O)Nc2cccc(-c3nnc(-c4cccc(C)c4)o3)c2)cc1OC	Beta cell apopt 106, Mdm2 MdmX PPI 93 | Mdm2 MdmX conf 61 | FLuc counter 41
Nc1cc2ccncc2c2ccccc12	Mdm2 MdmX PPI 84 | Mdm2 MdmX conf 84 | FLuc counter 50
O=C(CN1CCCC1)Nc1ccc(-c2nc3cc(NC(=O)CN4CCCC4)ccc3o2)cc1	Mdm2 MdmX PPI 92 | Mdm2 MdmX conf 64 | FLuc counter 52
CC(OC(=O)CC1CCCCC1)C(=O)Nc1cccc(C#N)c1 (stereo not drawn)	none
Cc1cccn2cc(CCNC(=O)Cc3cccs3)nc12	none
COc1c(F)c(F)cc2c(=O)c(C(=O)O)cn(C3CC3)c12	none
Cc1ccccc1C(=O)O/N=C(\N)Cc1cccs1	Mdm2 MdmX PPI 100.3 (no result: Beta cell apopt) | Mdm2 MdmX conf 91.6 | FLuc counter 114.5
O=C(NCC1CCCO1)c1cc2c([nH]c3ccccc32)c(-c2cccc(Br)c2)n1 (stereo not drawn)	Mdm2 MdmX PPI 62.1 | Mdm2 MdmX conf inactive | FLuc counter 63.3
COc1ccccc1N1CCN(C(=O)CSc2nc3ccccc3nc2N2CCC(C)CC2)CC1	none
COc1ccc(-n2nc(C(=O)NCc3ccco3)c3c4ccccc4n(C)c3c2=O)cc1Cl	Mdm2 MdmX PPI 57.3 | Mdm2 MdmX conf inactive
COc1ccc(C)cc1NC(=O)CN1CCN(S(=O)(=O)c2ccc3ccccc3c2)CC1	none (no result: SKKanGAS inh)
O=C(COc1coc(CN2CCc3ccccc3C2)cc1=O)N1CCOCC1	none
CN1C(=O)c2cccc3c(S(=O)(=O)Nc4ccccn4)ccc1c23	Mdm2 MdmX PPI 56 | Mdm2 MdmX conf 41 | FLuc counter 79
Cc1sc(NC(=O)c2ccccc2)c(C(c2ccc(Cl)cc2)N2CCN(CCO)CC2)c1C (stereo not drawn)	Mdm2 MdmX PPI 54.5 | Mdm2 MdmX conf inactive | FLuc counter 84.1
Cc1ccc(C(=O)CN2/C(=C(\O)c3ccccc3)C(=O)c3ccccc3S2(=O)=O)c(C)c1	none
COC(=O)C1=C(C(=O)OC)[C@@H]2N(C)c3ccccc3[C@@]23C[C@@H](C(=O)OC)N(C(=O)c2ccc(Br)cc2)C3=N1	Mdm2 MdmX PPI 68 | Mdm2 MdmX conf inactive
C=CCn1c(C)cc(C(=O)CN2C(=O)c3ccccc3S2(=O)=O)c1C	Mdm2 MdmX PPI 74.5 (no result: SKKanGAS inh) | Mdm2 MdmX conf 78.7 | FLuc counter 53.0
COC(=O)c1c(NS(=O)(=O)Cc2ccccc2)sc2c1CCCC2	none
Cn1c(SCC(=O)NCC2CCCO2)ncc(C(=O)Nc2ccccc2)c1=O (stereo not drawn)	none (no result: Beta cell apopt)
O=[N+]([O-])c1cc([N+](=O)[O-])c(Oc2cc(Cl)cc(Cl)c2)cc1NN1CCCCC1	none (no result: SKKanGAS inh)
Cc1ccc(C(O)(C(=O)NN(C(=O)c2ccccc2)c2ccccc2)c2ccc(C)cc2)cc1	none (no result: Beta cell apopt)
COc1ccc(/C=C2\CCCc3c2nc2ccccc2c3C(=O)OCC(=O)c2c(N)n(C)c(=O)n(C)c2=O)cc1	Mdm2 MdmX PPI 86 | Mdm2 MdmX conf 79 | FLuc counter 44
O=C(Nc1cccc(C(=O)Nc2ccc(F)cc2F)c1)c1ccccc1	none
O=C(Nc1ccc(N2CCOCC2)cc1)c1ccc(Cl)c(S(=O)(=O)N2CCCC2)c1	none (no result: SKKanGAS inh, CSC inhib)
Cc1ccc(N(NC(=O)C(O)(c2ccccc2)c2ccccc2)C(=O)CCl)cc1	Mdm2 MdmX PPI 99.6 | Mdm2 MdmX conf 97.2 | FLuc counter 56.1
O=C1CC(c2ccccc2)Sc2nc3ccccc3n21 (stereo not drawn)	none
O=C(CN1C(=O)c2ccccc2S1(=O)=O)c1ccccc1	Mdm2 MdmX PPI 78.1 | Mdm2 MdmX conf 65.0 | FLuc counter 97.8
COc1ccc(/C=N\NC(=O)c2c(C)nc3ccc(Br)cn23)cc1	Mdm2 MdmX PPI 59.1 | Mdm2 MdmX conf 51.9 | FLuc counter 48.8
O=C(NC(=O)c1ccc(C(F)(F)F)cc1)Nc1ccc(-c2cnco2)cc1	Mdm2 MdmX PPI 55.5 | Mdm2 MdmX conf inactive
O=C(CCl)Nc1cc(-c2ccccc2)nn1-c1ccccc1	Mdm2 MdmX PPI 83.8 | Mdm2 MdmX conf 62.0 | FLuc counter inactive
COc1ccccc1NC(=O)Cn1nnc(C(=O)NCc2cccs2)c1N	Mdm2 MdmX PPI 55.6 (no result: Beta cell apopt) | Mdm2 MdmX conf 63.8 | FLuc counter 67.6
COc1cc(NC(=S)NC(=O)c2cc(C)cc(C)c2)ccc1NC(=O)c1cccs1	none
